Assay results published in ChEMBL document CHEMBL4706526, “The HIV-1 maturation inhibitor, EP39, interferes with the dynamic helix-coil equilibrium of the CA-SP1 junction of Gag” (Eur J Med Chem, 2020).
Active and inactive are the calls of the source. The rule behind the calls is not given here.

Key:
[1] = Binding affinity to HIV-1NL4-3 15N-labeled C-terminal domain CA-SP1-NC at V221 residue cleavage site of Gag-Pol protein harboring W184A/M185A mutant expressed in Escherichia coli by 1H-15N SOFAST-HMQC spectroscopic analysis; design: species or system Human immunodeficiency virus 1
Method in brief: (§1)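 300 μM 15N-labelled CA-CTD(W184A/M185A)-SP1-NC in acetate buffer (25 mM Na acetate pH 6.5, 25 mM NaCl, 0.1 mM ZnCl2, 0.1 mM 2-mercaptoethanol, 10% D2O), 303 K, 600 MHz with cryoprobe. Ligand added from ~60 mM DMSO-d6 stock; reference 1H-15N SOFAST-HMQC recorded first. Per-residue Kd from non-linear fit of chemical shift perturbation vs ligand concentration, one-site model plus linear non-specific term.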

[2] = Binding affinity to HIV-1NL4-3 15N-labeled C-terminal domain CA-SP1-NC at A232 residue cleavage site of Gag-Pol protein harboring W184A/M185A mutant expressed in Escherichia coli by 1H-15N SOFAST-HMQC spectroscopic analysis; design: species or system Human immunodeficiency virus 1; method in brief: as §1
[3] = Binding affinity to HIV-1NL4-3 15N-labeled C-terminal domain CA-SP1-NC at L231 residue cleavage site of Gag-Pol protein harboring W184A/M185A mutant expressed in Escherichia coli by 1H-15N SOFAST-HMQC spectroscopic analysis; design: species or system Human immunodeficiency virus 1; method in brief: as §1
[4] = system: Human immunodeficiency virus 1; assay: Binding affinity to HIV-1NL4-3 15N-labeled C-terminal domain CA-SP1-NC cleavage site of Gag-Pol protein harboring W184A/M185A mutant expressed in Escherichia coli assessed as formation of QVT motif at SP1 232 to 239 residues by NMR analysis
[5] = Binding affinity to HIV-1NL4-3 15N-labeled C-terminal domain CA-SP1-NC at M235 residue cleavage site of Gag-Pol protein harboring W184A/M185A mutant expressed in Escherichia coli by 1H-15N SOFAST-HMQC spectroscopic analysis; design: species or system Human immunodeficiency virus 1; method in brief: as §1
[6] = system: Human immunodeficiency virus 1; assay: Binding affinity to HIV-1NL4-3 15N-labeled C-terminal domain CA-SP1-NC cleavage site of Gag-Pol protein harboring W184A/M185A mutant expressed in Escherichia coli assessed as HetNOE value at SP1 T239 residues by NMR analysis (reference value: -0.324No_unit)
[7] = system: Human immunodeficiency virus 1; assay: Binding affinity to HIV-1NL4-3 15N-labeled C-terminal domain CA-SP1-NC cleavage site of Gag-Pol protein harboring W184A/M185A mutant expressed in Escherichia coli assessed as change in chemical shift perturbation at CA 218 to NC 257 residues by 1H-15N SOFAST-HMQC spectroscopic analysis
Method in brief: (§2)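 1H-15N SOFAST-HMQC of 300 μM 15N-labelled CA-CTD(W184A/M185A)-SP1-NC, without and with ligand. Buffer: 25 mM Na acetate pH 6.5, 25 mM NaCl, 0.1 mM ZnCl2, 0.1 mM 2-mercaptoethanol, 10% D2O. Recorded at 303 K, 600 MHz, cryoprobe. Ligand from ~60 mM DMSO-d6 stock. Control sample held protein plus the same DMSO-d6 amount.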

[8] = system: Human immunodeficiency virus 1; assay: Binding affinity to HIV-1NL4-3 15N-labeled C-terminal domain CA-SP1-NC cleavage site of Gag-Pol protein harboring W184A/M185A mutant expressed in Escherichia coli assessed as change in peak intensity at CA 218 to NC 257 residues by 1H-15N SOFAST-HMQC spectroscopic analysis; method in brief: as §2
[9] = system: Human immunodeficiency virus 1; assay: Binding affinity to HIV-1NL4-3 15N-labeled C-terminal domain CA-SP1-NC cleavage site of Gag-Pol protein harboring W184A/M185A mutant expressed in Escherichia coli assessed as change in resonances at CA 220/225 to 229 and Nc 248 to 253/ 256 residues by 1H-15N SOFAST-HMQC spectroscopic analysis; method in brief: as §2
[10] = Binding affinity to HIV-1NL4-3 15N-labeled C-terminal domain CA-SP1-NC at E233 residue cleavage site of Gag-Pol protein harboring W184A/M185A mutant expressed in Escherichia coli by 1H-15N SOFAST-HMQC spectroscopic analysis; design: species or system Human immunodeficiency virus 1; method in brief: as §1
[11] = system: Human immunodeficiency virus 1; assay: Binding affinity to HIV-1NL4-3 15N-labeled C-terminal domain CA-SP1-NC cleavage site of Gag-Pol protein harboring W184A/M185A mutant expressed in Escherichia coli assessed as change in peak intensity at CA 225 to 229/NC 248 to 251 residues by NMR analysis
[12] = Binding affinity to HIV-1NL4-3 15N-labeled C-terminal domain CA-SP1-NC at V238 residue cleavage site of Gag-Pol protein harboring W184A/M185A mutant expressed in Escherichia coli by 1H-15N SOFAST-HMQC spectroscopic analysis; design: species or system Human immunodeficiency virus 1; method in brief: as §1
[13] = Binding affinity to HIV-1NL4-3 15N-labeled C-terminal domain CA-SP1-NC at S236 residue cleavage site of Gag-Pol protein harboring W184A/M185A mutant expressed in Escherichia coli by 1H-15N SOFAST-HMQC spectroscopic analysis; design: species or system Human immunodeficiency virus 1; method in brief: as §1
[14] = Binding affinity to HIV-1NL4-3 15N-labeled C-terminal domain CA-SP1-NC at T257 residue cleavage site of Gag-Pol protein harboring W184A/M185A mutant expressed in Escherichia coli by 1H-15N SOFAST-HMQC spectroscopic analysis; design: species or system Human immunodeficiency virus 1; method in brief: as §1
[15] = Binding affinity to HIV-1NL4-3 15N-labeled C-terminal domain CA-SP1-NC at Q237 residue cleavage site of Gag-Pol protein harboring W184A/M185A mutant expressed in Escherichia coli by 1H-15N SOFAST-HMQC spectroscopic analysis; design: species or system Human immunodeficiency virus 1; method in brief: as §1
[16] = Binding affinity to HIV-1NL4-3 15N-labeled C-terminal domain CA-SP1-NC at T239 residue cleavage site of Gag-Pol protein harboring W184A/M185A mutant expressed in Escherichia coli by 1H-15N SOFAST-HMQC spectroscopic analysis; design: species or system Human immunodeficiency virus 1; method in brief: as §1

Question: Which Kd [1] does the source give for C=C(C)[C@@H]1CC[C@]2(C(=O)NCCN)CC[C@]3(C)[C@@H](CC[C@@H]4[C@@]5(C)CC[C@H](OC(=O)CC(C)(C)C(=O)O)C(C)(C)[C@@H]5CC[C@]43C)[C@@H]12 here?
Answer: 670 µM

Question: What about the Kd [2] of the same compound?
Answer: 692 µM

Question: What about the Kd [3] of the same compound?
Answer: 678 µM

Question: And the Activity [4]?
Answer: Active

Question: And the Kd [5]?
Answer: 235 µM

Question: And the Activity [6]?
Answer: -0.164

Question: What about the Activity [7] of the same compound?
Answer: Active

Question: What about the Activity [8] of the same compound?
Answer: Active

Question: What about the Activity [9] of the same compound?
Answer: Active

Question: And the Kd [10]?
Answer: 237 µM

Question: And the Activity [11]?
Answer: Active

Question: What about the Kd [12] of the same compound?
Answer: 204 µM

Question: And the Kd [13]?
Answer: 180 µM

Question: And the Kd [14]?
Answer: 308 µM

Question: And the Kd [15]?
Answer: 154 µM

Question: And the Kd [16]?
Answer: 52.5 µM
